In ChEMBL document CHEMBL1122828, “Resolution and absolute configuration of the potent dopamine agonist N,N-diethyl-N'-[(3 alpha, 4a alpha, 10a beta)-1,2,3,4,4a,5,10,10a- -octahydro-6-hydroxy-1-propyl-3-benzo[g]quinolinyl]sulfamide” (J Med Chem, 1985):
pIC50: −log10 of the molar value.

Legend:
[1] = target: T1, Adrenergic receptor alpha-1 (Rattus norvegicus, UniProt P15823+P23944+P43140); experiment: In vitro inhibitory activity was evaluated against,[3H]WB 4101 whole rat brain alpha 1-adrenoceptor
T1 sequence (P15823 whole entry): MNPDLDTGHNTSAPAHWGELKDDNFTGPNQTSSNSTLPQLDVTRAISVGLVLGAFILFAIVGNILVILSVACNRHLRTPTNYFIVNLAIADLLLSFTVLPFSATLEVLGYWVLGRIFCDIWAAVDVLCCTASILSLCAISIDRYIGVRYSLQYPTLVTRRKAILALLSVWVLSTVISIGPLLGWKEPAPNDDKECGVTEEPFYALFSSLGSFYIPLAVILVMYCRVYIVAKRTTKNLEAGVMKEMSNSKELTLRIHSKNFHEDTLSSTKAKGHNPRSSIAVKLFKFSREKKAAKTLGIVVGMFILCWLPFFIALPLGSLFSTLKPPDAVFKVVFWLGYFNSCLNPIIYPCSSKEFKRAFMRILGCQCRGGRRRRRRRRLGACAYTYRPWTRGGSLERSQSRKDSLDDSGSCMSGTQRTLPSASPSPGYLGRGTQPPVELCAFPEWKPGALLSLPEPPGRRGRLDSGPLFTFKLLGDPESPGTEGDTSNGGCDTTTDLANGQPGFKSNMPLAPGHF
T1 sequence (P23944 whole entry): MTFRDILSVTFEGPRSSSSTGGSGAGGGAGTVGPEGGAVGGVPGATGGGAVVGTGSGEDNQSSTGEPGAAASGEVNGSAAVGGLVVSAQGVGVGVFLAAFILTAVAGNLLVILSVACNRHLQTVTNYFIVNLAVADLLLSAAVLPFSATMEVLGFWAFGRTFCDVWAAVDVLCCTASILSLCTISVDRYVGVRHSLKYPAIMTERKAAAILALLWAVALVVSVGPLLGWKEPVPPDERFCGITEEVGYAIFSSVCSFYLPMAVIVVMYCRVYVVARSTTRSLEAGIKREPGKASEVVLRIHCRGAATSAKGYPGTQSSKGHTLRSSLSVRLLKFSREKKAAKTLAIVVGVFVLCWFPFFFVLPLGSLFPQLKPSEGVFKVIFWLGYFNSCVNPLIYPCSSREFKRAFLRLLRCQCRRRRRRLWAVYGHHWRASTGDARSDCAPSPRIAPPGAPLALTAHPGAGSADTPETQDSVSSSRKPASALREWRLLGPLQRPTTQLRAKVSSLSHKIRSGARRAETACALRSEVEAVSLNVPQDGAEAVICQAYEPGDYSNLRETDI
T1 sequence (P43140 whole entry): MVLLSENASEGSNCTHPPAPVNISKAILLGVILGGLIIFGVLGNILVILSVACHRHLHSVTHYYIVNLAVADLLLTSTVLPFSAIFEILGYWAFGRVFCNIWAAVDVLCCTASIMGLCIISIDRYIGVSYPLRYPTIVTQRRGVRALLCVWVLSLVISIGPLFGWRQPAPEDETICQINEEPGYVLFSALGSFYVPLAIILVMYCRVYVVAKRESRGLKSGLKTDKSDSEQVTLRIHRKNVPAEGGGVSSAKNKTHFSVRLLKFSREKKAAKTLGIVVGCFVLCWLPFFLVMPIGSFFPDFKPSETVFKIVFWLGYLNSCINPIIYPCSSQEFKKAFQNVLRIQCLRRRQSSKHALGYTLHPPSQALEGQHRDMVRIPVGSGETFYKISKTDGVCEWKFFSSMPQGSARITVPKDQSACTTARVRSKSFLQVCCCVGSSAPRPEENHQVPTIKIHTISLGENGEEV
In short: (§1)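 Radioligand displacement used brain homogenates. Four to six test concentrations were each incubated in triplicate. IC50 in nM came from weighted regression analysis.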

[2] = target: T2, Dopamine receptor (Bos taurus, UniProt Q95136+P20288); experiment: In vitro inhibitory activity was evaluated against,[3H]dopamine (DA),calf caudate dopamine receptor; format: protein assay; in short: as §1
[3] = target: T2, Dopamine receptor; experiment: In vitro inhibitory activity was evaluated against,[3H]spiperone calf caudate (SPC) dopamine receptor; format: protein assay; in short: as §1
[4] = target: Serotonin (5-HT) receptor; experiment: In vitro inhibitory activity was evaluated against,[3H]spiperone rat frontal cortex (SPFC) serotonin receptor; format: tissue-based
[5] = target: Serotonin (5-HT) receptor; experiment: In vitro inhibitory activity was evaluated against,[3H]serotonin (5-HT) whole rat brain serotonin receptor
[6] = target: T3, Adrenergic receptor alpha-2 (Rattus norvegicus, UniProt P22086+P19328+P22909); experiment: In vitro inhibitory activity was evaluated against,[3H]clonidine (Clon) rat brain minus cerebellum Alpha-2 adrenergic receptor; format: tissue-based; in short: as §1
T3 sequence (P22086 whole entry): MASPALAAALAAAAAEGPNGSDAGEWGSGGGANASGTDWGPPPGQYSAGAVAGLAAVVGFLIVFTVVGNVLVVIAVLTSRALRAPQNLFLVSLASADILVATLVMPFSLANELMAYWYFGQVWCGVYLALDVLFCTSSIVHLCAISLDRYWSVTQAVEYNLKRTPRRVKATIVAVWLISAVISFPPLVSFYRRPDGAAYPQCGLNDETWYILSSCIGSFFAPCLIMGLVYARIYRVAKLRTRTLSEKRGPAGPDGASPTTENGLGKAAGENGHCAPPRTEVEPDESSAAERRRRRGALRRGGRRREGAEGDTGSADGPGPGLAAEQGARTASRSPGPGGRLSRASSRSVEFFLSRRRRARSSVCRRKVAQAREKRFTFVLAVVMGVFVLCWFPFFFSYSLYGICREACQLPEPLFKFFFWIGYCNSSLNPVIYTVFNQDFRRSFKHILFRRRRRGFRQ
T3 sequence (P19328 whole entry): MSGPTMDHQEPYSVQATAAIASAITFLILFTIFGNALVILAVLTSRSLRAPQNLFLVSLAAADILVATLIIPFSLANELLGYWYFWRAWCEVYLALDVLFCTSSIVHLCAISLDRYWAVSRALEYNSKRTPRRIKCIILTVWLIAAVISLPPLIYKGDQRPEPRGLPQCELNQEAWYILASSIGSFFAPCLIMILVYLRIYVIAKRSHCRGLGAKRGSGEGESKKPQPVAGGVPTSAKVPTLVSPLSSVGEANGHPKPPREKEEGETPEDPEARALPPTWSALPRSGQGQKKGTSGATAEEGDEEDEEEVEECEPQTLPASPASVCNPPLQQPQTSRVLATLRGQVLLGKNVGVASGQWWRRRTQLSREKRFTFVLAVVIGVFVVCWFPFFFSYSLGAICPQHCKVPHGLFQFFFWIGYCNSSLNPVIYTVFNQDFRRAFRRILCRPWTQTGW
T3 sequence (P22909 whole entry): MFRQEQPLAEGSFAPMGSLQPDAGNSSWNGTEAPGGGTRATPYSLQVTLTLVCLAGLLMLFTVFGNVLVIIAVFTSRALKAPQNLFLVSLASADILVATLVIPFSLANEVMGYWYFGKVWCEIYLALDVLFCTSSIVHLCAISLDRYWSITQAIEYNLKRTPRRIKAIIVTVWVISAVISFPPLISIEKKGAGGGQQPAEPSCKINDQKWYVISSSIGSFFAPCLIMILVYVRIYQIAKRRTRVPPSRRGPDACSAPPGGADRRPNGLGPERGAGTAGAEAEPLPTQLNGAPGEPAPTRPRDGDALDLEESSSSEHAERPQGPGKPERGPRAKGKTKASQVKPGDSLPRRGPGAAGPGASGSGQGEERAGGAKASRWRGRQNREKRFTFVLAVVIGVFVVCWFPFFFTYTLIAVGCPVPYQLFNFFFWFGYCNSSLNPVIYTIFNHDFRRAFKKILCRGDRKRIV

[7] = tested on: Rattus norvegicus; experiment: Compound was evaluated for the in vivo inhibition of basal prolactin for a time 4 hr after injection in male rats; format: functional
In short: (§2)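 Adult male SIV 50 rats were housed singly from the day before, with light from 4 a.m. to 6 p.m. They got a single sc injection and were decapitated 4 h later. Trunk blood was taken and serum pooled from 3 rats per group, with 1–3 groups per dose. Prolactin was measured by double-antibody RIA against NIH rat Prl RP-1. The dose giving a 50% fall in serum prolactin was estimated graphically.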

[8] = target: T2, Dopamine receptor; experiment: In vitro inhibitory activity was evaluated against [3H]spiperone calf caudate (SPC) dopamine receptor; format: protein assay; in short: as §1
[9] = tested on: Rattus norvegicus; experiment: Compound was evaluated for the in vivo inhibition of basal prolactin secretion for a time 4 hr after injection in male rats; format: functional; settings: read-out: ID50 (the source's name); in short: as §2
[10] = target: T2, Dopamine receptor; experiment: In vitro inhibitory activity was evaluated against [3H]dopamine (DA) calf caudate dopamine receptor; format: protein assay; in short: as §1
[11] = tested on: Rattus norvegicus; experiment: Compound was evaluated for the in vivo inhibition of basal prolactin secretion for a time 30 min after injection in male rats; format: functional; settings: 0.5 h, read-out: ID50 (the source's name)
[12] = tested on: Rattus norvegicus; experiment: Compound was evaluated for the in vivo inhibition of basal prolactin secretion for a time 60 min after injection in male rats; format: functional; settings: 1 h, read-out: ID50 (the source's name)

Row | SMILES | pIC50 [1] | pIC50 [2] | pIC50 [3] | pIC50 [4] | IC50 [5] [µM] | pIC50 [6] | ED50 ([7]; Rattus norvegicus, 4 h, read-out: ID50 (the source's name)) [mg/kg] | ID50 [7] [mg/kg] | IC50 [8] [µM] | ED50 [9] [mg/kg] | IC50 [1] [µM] | IC50 [10] [µM] | IC50 [6] [µM] | IC50 [2] [µM] | IC50 [3] [µM] | ED50 [11] [mg/kg] | ED50 [12] [mg/kg]
1 | CCN(CC)S(=O)(=O)N[C@H]1C[C@@H]2c3cccc4[nH]cc(c34)C[C@H]2N(C)C1 [ETISULERGINE] | 5.48 | 6.92 | 7.60 | 7.59 | > 5 | 6.32 | 0.0014 | – | – | – | – | – | – | – | – | – | –
2 | CCCN1CC(NS(=O)(=O)N(CC)CC)CC2Cc3c(O)cccc3CC21 (racemic) [QUINAGOLIDE] | 5.11 | 6.72 | 7.32 | – | – | 5.25 | – | 0.005 | – | – | – | – | – | – | – | – | –
3 | CCCN1CC(NS(=O)(=O)N(CC)CC)CC2Cc3c(O)cccc3CC21 (stereo in doubt; (+)1) [QUINAGOLIDE] | – | – | – | – | – | – | – | – | > 10 | > 3 | > 10 | > 100 | > 10 | – | – | – | –
4 | CCCN1CC(NS(=O)(=O)N(CC)CC)CC2Cc3c(O)cccc3CC21 (stereo in doubt; -1) [QUINAGOLIDE] | – | – | – | – | – | – | – | 0.0018 | – | – | 6 | – | 7.4 | 0.075 | 0.019 | – | –
5 | CN1CCc2cccc3c2[C@H]1Cc1ccc(O)c(O)c1-3 [APOMORPHINE] | 5.11 | – | – | 5.35 | > 10 | – | – | – | – | > 10 | – | – | – | – | – | 0.058 | 0.081
